Measurements reported in ChEMBL document CHEMBL5252676, “Dimeric polyphenols to pave the way for new antimalarial drugs” (RSC Med Chem, 2023).
In brackets after ≈: the same amount, converted by molar mass. Several values for one entry are separate records, joined by “and”; a condition that tells them apart may be missing. Equal entries are not always repeated. Activity calls are given as the source filed them. No cut-off for these calls is given here.

How the values were obtained:
[1] = Cytotoxicity against HUVEC cells assessed as inhibition of cell growth incubated for 48 hrs by fluorescence based assay; type: toxicity; details: human
How it was run: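 HUVEC in EGM-2, at most 10 passages, seeded at 2.5 × 10⁴ cells/well and grown 24 h at 37 °C. Six 2-fold concentrations in triplicate (DMSO max 0.5%) for 48 h. PrestoBlue for 2–3 h, fluorescence 560–590 nm, growth compared with untreated cells. n = 3 separate tests.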

[2] = Aqueous solubility of compound assessed as Cmax incubated for 3 days by UV spectrophotometer based shake-flask method; type: physicochemical; details: water (aqueous); time 3 day; read-out: Cmax
How it was run: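 Shake-flask: excess solid stirred overnight in MilliQ water at RT (~25 °C), filtered 0.45 μm, diluted, absorbance read at the λmax from a UV scan. Quantified against a 3-point calibration curve (R² > 0.95). Fresh saturated solutions were made on 3 consecutive days.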

Plasmodium falciparum [3] = test: Antiplasmodial activity against chloroquine-sensitive Plasmodium falciparum 3D7 assessed as intraerythrocytic growth inhibition; type: functional, organism-based
How it was run: (§1)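 Asexual intraerythrocytic P. falciparum cultured at 37 °C in RPMI with glucose, hypoxanthine, gentamycin and 10% pooled human A+/O+ serum. DMSO stocks of 5–10 mg mL⁻¹ diluted in RPMI, final DMSO at most 1%. Eight two-fold dilutions tested in three consecutive assays. Growth read as Plasmodium lactate dehydrogenase activity at 650 nm against parasitized RBC (100%) and free RBC (0%). IC50 in triplicate; artemisinin and quinine as controls.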

Plasmodium falciparum [4] = test: Antiplasmodial activity against Plasmodium falciparum 3D7 assessed as inhibition of parasite reduction by giemsa staining based analysis; type: functional, organism-based
How it was run: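 3D7 cultures were exposed to compound for 48 h. Parasitaemia was then scored by microscopy as a visual check of parasite burden.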

[5] = Hemolytic activity in RBC (unknown origin) assessed as hemolysis at 100 ug/ml incubated for 1 hrs by absorbance based microplate reader analysis relative to control; type: toxicity, cell-based, Erythrocyte; details: red blood cells, at 100 µg/mL, read-out: Activity
How it was run: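 Human A⁺/O⁺ RBC, 10% v/v in PBS, exposed to compound at 100 μg mL⁻¹ final (DMSO < 1%), in duplicate, stirred 1 h at RT. Centrifuged, supernatant OD₅₅₀ read. % lysis = (sample − PBS)/(1% Triton X-100 − PBS) × 100.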

[6] = Selectivity index, ratio of IC50 for cytotoxicity against HUVEC cells to IC50 for antiplasmodial activity against chloroquine-sensitive Plasmodium falciparum 3D7; type: toxicity, cell-based; details: human, read-out: Ratio IC50
[7] = test system: Plasmodium vinckei petteri; test: Antiplasmodial activity against Plasmodium vinckei petteri infected in Swiss mouse model assessed as inhibition of parasite growth administered orally for 4 days; type: functional; details: 96 h, route po, time 4 day
Plasmodium falciparum [8] = test: Antiplasmodial activity against chloroquine-resistant Plasmodium falciparum FcB1 assessed as intraerythrocytic growth inhibition; type: functional, organism-based; how it was run: as §1
Plasmodium berghei [9] = test: Antiplasmodial activity against Plasmodium berghei NK173 infected in Swiss CD-1 mouse model of malaria assessed as reduction in parasitaemia at 50 mg/kg, po measured after 7 days by giemsa staining based microscopic analysis; type: functional, organism-based; details: time 7.0 day
How it was run: (§2)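 Peters' 4-day suppressive test: female Swiss CD1 mice (10 weeks, 25 ± 2 g), six per group, infected i.p. with P. berghei NK173-parasitized RBC at D1. Dosing 2–3 h post-infection, then daily for 3 days, in 7% Tween 80/3% EtOH in saline. Giemsa thin tail-blood smears (≥500 erythrocytes) at D4 (2 h post-dose) and D7. Inhibition is taken versus vehicle controls.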

[10] = test system: Plasmodium vinckei petteri; test: Antiplasmodial activity against Plasmodium vinckei petteri infected in Swiss mouse model assessed as reduction in parasitaemia at 50 mg/kg, ip administered for 4 days; set-up: scale not given: the % may be the effect or the level left; details: time 4 day
[11] = test system: Plasmodium vinckei petteri; test: Antiplasmodial activity against Plasmodium vinckei petteri infected in Swiss mouse model assessed as inhibition of parasite growth administered intraperitoneally for 4 days; type: functional; details: 96 h, route ip, time 4 day
Plasmodium falciparum [12] = test: Antiplasmodial activity against multidrug-resistant Plasmodium falciparum W2 assessed as intraerythrocytic growth inhibition; type: functional, organism-based; how it was run: as §1
[13] = test system: Plasmodium vinckei petteri; test: Antiplasmodial activity against Plasmodium vinckei petteri infected in Swiss mouse model assessed as inhibition of parasite growth at 50 to 100 mg/kg,ip administered for 4 days relative to control; type: functional; set-up: scale not given: the % may be the effect or the level left; details: dose 50-100 mg/kg, time 4 day
[14] = Oral bioavailability in human; type: ADME, organism-based; details: in vivo
Plasmodium falciparum [15] = test: Antiplasmodial activity against Plasmodium falciparum 3D7 assessed as inhibition of parasite reduction by Plasmodium lactate dehydrogenase activity
Plasmodium berghei [16] = test: Antiplasmodial activity against Plasmodium berghei NK173 infected in Swiss CD-1 mouse model of malaria assessed as reduction in parasitaemia at 4 mg/kg, ip measured after 7 days by giemsa staining based microscopic analysis; type: functional, organism-based; details: time 7.0 day; how it was run: as §2
Plasmodium berghei [17] = test: Antiplasmodial activity against Plasmodium berghei NK173 infected in Swiss CD-1 mouse model of malaria assessed as reduction in parasitaemia at 25 mg/kg, po measured after 7 days by giemsa staining based microscopic analysis; type: functional, organism-based; details: time 7.0 day; how it was run: as §2
[18] = Toxicity in zebrafish embryo assessed as developmental defects at 10 to 100 ug/ml measured 24 hrs post fertilization; set-up: species or system Danio rerio; details: in vivo, dose 10-100 µg/ml
[19] = Toxicity in zebrafish embryos assessed as egg hatching at 10 to 100 ug/ml measured for 72 hrs relative to control; type: tissue-based, Danio rerio; details: in vivo, at 10 to 100 µg/mL, dose 10-100 µg/ml
[20] = Toxicity in mouse at 200 mg/kg, po administered 2 hrs once for 6 hrs and measured for 24 hrs; type: organism-based; details: in vivo
How it was run: (§3)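 Two mice per route (i.p. or p.o.) received 4 increasing doses over 6 h (every 2 h) in Tween 80/EtOH/saline (7/3/90), then were followed for 24 h for health or behavioural problems. Maximal dose is set as 50% of the cumulative dose giving toxicity.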

[21] = Toxicity in mouse at 150 mg/kg, ip administered 2 hrs once for 6 hrs and measured for 24 hrs; type: organism-based; details: in vivo; how it was run: as §3
[22] = Toxicity in zebrafish embryos assessed as modified heart rate at 10 to 100 ug/ml measured for 3 days; set-up: species or system Danio rerio; details: in vivo, 72 h, dose 10-100 µg/ml, time 3 day
Plasmodium berghei [23] = test: Antiplasmodial activity against Plasmodium berghei NK173 infected in Swiss CD-1 mouse model of malaria assessed as reduction in parasitaemia at 50 mg/kg, po measured after 4 days by giemsa staining based microscopic analysis relative to control; type: functional; set-up: scale not given: the % may be the effect or the level left; details: time 4 day; how it was run: as §2
[24] = Toxicity in zebrafish embryos assessed as survival at highest concentration measured for 3 days relative to control; set-up: species or system Danio rerio; details: in vivo, time 3 day, read-out: Activity
How it was run: (§4)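 Zebrafish embryos were synchronized 24 h after collection and kept at 28 °C with chorion intact, 20 per condition in duplicate. They were exposed to 100, 50, 25 or 10 μg mL⁻¹ from 100 mg mL⁻¹ DMSO stocks (final DMSO under 0.1%), with medium renewed daily for 3 days. Aspect, hatching and mortality were followed to 96 hpf against 30 control embryos in water with 0.1% DMSO.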

[25] = Toxicity in zebrafish embryos assessed as reduction in brain size at 10 to 100 ug/ml measured for 3 days; type: tissue-based, Danio rerio; details: in vivo, 72 h, dose 10-100 µg/ml, time 3 day
Plasmodium berghei [26] = test: Antiplasmodial activity against Plasmodium berghei NK173 infected in Swiss CD-1 mouse model of malaria assessed as reduction in parasitaemia at 50 mg/kg, ip measured after 4 days by giemsa staining based microscopic analysis relative to control; type: functional; set-up: scale not given: the % may be the effect or the level left; details: time 4 day; how it was run: as §2
[27] = Toxicity in zebrafish embryo assessed as survival at 10 to 100 ug/ml measured 24 hrs post fertilization relative to control; set-up: species or system Danio rerio; details: in vivo, at 10 to 100 µg/mL, dose 10-100 µg/ml, read-out: Activity; how it was run: as §4
[28] = Toxicity in zebrafish embryos assessed as brain misshape at 10 to 100 ug/ml measured for 3 days; type: tissue-based, Danio rerio; details: in vivo, 72 h, dose 10-100 µg/ml, time 3 day
[29] = Cytotoxicity against HUVEC confluent cells assessed as inhibition of cell growth incubated for 48 hrs by fluorescence based assay; type: toxicity; details: human
How it was run: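 Confluent HUVEC: plates seeded 3 days before treatment, then exposed to six 2-fold concentrations for 48 h. PrestoBlue fluorescence read-out (560–590 nm), compared with untreated cells.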

[30] = Selectivity index, ratio of IC50 for antiplasmodial activity against chloroquine-resistant Plasmodium falciparum FcB1 to IC50 for antiplasmodial activity against chloroquine-sensitive Plasmodium falciparum 3D7; type: functional
[31] = Toxicity in zebrafish embryo assessed as egg hatching at 100 ug/ml measured for 72 hrs relative to control; type: tissue-based, Danio rerio; details: in vivo, at 100 µg/mL
[32] = Selectivity index, ratio of IC50 for antiplasmodial activity against chloroquine-resistant Plasmodium falciparum FcB1 to IC50 for antiplasmodial activity against multidrug-resistant Plasmodium falciparum W2; type: functional
[33] = Toxicity in zebrafish embryos assessed as reduction in egg hatching measured for 72 hrs; set-up: species or system Danio rerio; details: in vivo, dose 10-100 µg/ml
[34] = Toxicity in zebrafish embryos assessed as reduction in egg hatching at 10 to 100 ug/ml measured 5 days post fertilization; set-up: species or system Danio rerio; details: in vivo, 120 h, dose 10-100 µg/ml, time 5 day

O=C(O)c1cc(O)c(O)c(O)c1 [GALLIC ACID]
IC50 at 48 h [1]: > 294 µM | solubility thermodynamic at 72 h [2]: 70000 µM (≈ 11900 µg/mL) | IC50 (Plasmodium falciparum [3]): 68 µM | IC50 (Plasmodium falciparum [4]): > 10 µM and 68 µM | hemolysis at 1 h, 100 ug/ml [5]: < 1% | selectivity ratio [6]: > 4

O=c1oc2c(O)c(O)cc3c(=O)oc4c(O)c(O)cc1c4c23 [ELLAGIC ACID]
IC50 at 48 h [1]: > 165 µM | solubility thermodynamic at 72 h [2]: 18 µM (≈ 5.44 µg/mL) | ED50 [7]: > 100 mg/kg | IC50 (Plasmodium falciparum [8]): 7.5 µM | Activity (Plasmodium berghei [9]): inactive | Activity [10]: 100% | IC50 (Plasmodium falciparum [3]): 2.8 µM | ED50 [11]: < 1 mg/kg | IC50 (Plasmodium falciparum [12]): 8.9 µM | Activity [13]: 100% | bioavailability [14]: 1% | hemolysis at 1 h, 100 ug/ml [5]: < 1% | selectivity ratio [6]: > 59 | IC50 (Plasmodium falciparum [15]): 2.8 µM

CCN(CC)CCCC(C)Nc1ccnc2cc(Cl)ccc12 (stereo not drawn) [CHLOROQUINE]
Activity (Plasmodium berghei [16]): inactive | Activity (Plasmodium berghei [17]): inactive | hemolysis at 1 h, 100 ug/ml [5]: < 1%

O=C(OCCCOC(=O)c1cc(O)c(O)c(O)c1)c1cc(O)c(O)c(O)c1
Activity [18]: Non-Toxic | IC50 at 48 h [1]: > 132 µM | Activity [19]: 100% | Activity [20]: Non-Toxic | Activity [21]: Non-Toxic | Activity [22]: Non-Toxic | solubility thermodynamic at 72 h [2]: 2700 µM (≈ 1030 µg/mL) | IC50 (Plasmodium falciparum [8]): 3.2 µM | Activity (Plasmodium berghei [23]): 5% | IC50 (Plasmodium falciparum [3]): 5.8 µM | survival at 72 h [24]: > 90% | Activity [25]: Non-Toxic | IC50 (Plasmodium falciparum [12]): 4.1 µM | Activity (Plasmodium berghei [26]): 26% | hemolysis at 1 h, 100 ug/ml [5]: < 1% | selectivity ratio [6]: > 23 | survival at 24 h [27]: > 95% | Activity [28]: Non-Toxic

O=C(OCCCOC(=O)c1cc(O)c(OCc2ccccc2)c(O)c1)c1cc(O)c(OCc2ccccc2)c(O)c1
Activity [18]: Non-Toxic | IC50 at 48 h [1]: 14 µM | Activity [19]: 100% | Activity [22]: Non-Toxic | solubility thermodynamic at 72 h [2]: 26 µM (≈ 14.6 µg/mL) | IC50 (Plasmodium falciparum [8]): 1.7 µM | IC50 at 48 h [29]: 12.1 µM | IC50 (Plasmodium falciparum [3]): 1.8 µM | survival at 72 h [24]: > 90% | Activity [25]: Non-Toxic | IC50 (Plasmodium falciparum [12]): 1.9 µM | hemolysis at 1 h, 100 ug/ml [5]: < 1% | selectivity ratio [6]: 8 | survival at 24 h [27]: > 95% | Activity [28]: Non-Toxic

O=C(NCCCNC(=O)c1cc(O)c(O)c(O)c1)c1cc(O)c(O)c(O)c1
Ratio IC50 [30]: 2 | Activity [18]: Non-Toxic | Activity [31]: 20% | IC50 at 48 h [1]: 130 µM | Ratio IC50 [32]: 2 | Activity [20]: Non-Toxic | Activity [21]: Non-Toxic | Activity [22]: Non-Toxic | solubility thermodynamic at 72 h [2]: 610 µM (≈ 231 µg/mL) | IC50 (Plasmodium falciparum [8]): 26 µM | Activity [33]: Dose-Dependent Effect | Activity (Plasmodium berghei [23]): 54% | IC50 (Plasmodium falciparum [3]): 9.9 µM | survival at 72 h [24]: > 90% | Activity [25]: Non-Toxic | IC50 (Plasmodium falciparum [12]): 12 µM | Activity (Plasmodium berghei [26]): 66% | hemolysis at 1 h, 100 ug/ml [5]: < 1% | Activity [34]: Toxic | selectivity ratio [6]: 28 | survival at 24 h [27]: > 95% | Activity [28]: Non-Toxic
